Laboratory results as given in ChEMBL document CHEMBL1131333, “2-Iminohomopiperidinium salts as selective inhibitors of inducible nitric oxide synthase (iNOS)” (J Med Chem, 1998).

How the values were obtained:
[1] = target: T1, Nitric oxide synthase, inducible (Mus musculus, UniProt P29477); experiment: The ability of compound to inhibit mouse Inducible nitric oxide synthase in LPS stimulated mouse RAW cells was determined; assay type: cell-based
T1 sequence (P29477 whole entry): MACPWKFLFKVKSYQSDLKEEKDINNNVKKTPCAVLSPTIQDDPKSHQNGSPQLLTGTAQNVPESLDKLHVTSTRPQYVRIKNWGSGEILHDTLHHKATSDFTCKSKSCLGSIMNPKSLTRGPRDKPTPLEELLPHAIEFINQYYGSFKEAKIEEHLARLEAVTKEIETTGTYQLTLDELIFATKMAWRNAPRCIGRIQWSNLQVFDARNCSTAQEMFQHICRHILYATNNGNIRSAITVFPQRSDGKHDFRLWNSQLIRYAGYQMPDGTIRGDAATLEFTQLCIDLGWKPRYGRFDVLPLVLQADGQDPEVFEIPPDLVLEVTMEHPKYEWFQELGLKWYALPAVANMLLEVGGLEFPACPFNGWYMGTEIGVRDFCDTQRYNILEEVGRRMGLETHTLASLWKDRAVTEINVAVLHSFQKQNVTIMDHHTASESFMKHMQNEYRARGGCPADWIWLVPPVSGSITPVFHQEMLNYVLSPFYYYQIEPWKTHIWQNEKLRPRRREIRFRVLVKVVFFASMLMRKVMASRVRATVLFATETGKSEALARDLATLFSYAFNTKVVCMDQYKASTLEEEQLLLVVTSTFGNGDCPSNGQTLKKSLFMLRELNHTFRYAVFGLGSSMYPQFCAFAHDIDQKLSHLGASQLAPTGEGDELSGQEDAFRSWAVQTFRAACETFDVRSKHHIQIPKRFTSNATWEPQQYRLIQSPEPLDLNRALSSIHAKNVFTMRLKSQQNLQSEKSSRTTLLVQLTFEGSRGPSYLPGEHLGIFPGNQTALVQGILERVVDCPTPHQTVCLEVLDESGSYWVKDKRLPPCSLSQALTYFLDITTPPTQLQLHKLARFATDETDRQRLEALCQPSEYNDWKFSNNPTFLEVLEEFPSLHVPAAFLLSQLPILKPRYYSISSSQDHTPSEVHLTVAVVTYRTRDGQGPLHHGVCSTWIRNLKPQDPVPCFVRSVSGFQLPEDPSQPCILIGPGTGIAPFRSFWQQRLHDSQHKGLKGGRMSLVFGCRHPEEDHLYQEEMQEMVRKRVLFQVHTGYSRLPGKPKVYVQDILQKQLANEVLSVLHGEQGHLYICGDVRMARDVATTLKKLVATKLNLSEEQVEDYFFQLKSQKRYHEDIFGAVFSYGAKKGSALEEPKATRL
How it was run: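 RAW 264.7 cells plated at 2×10^5/well and induced 17 h with 10 μg/mL LPS (E. coli O111:B4). Washed, preincubated 1 h on ice in Krebs Ringer/HEPES pH 7.5 with glucose, 30 μM L-arginine and five inhibitor concentrations, then 2 h at 37 °C. Nitrite measured fluorometrically.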

[2] = target: Nitric oxide synthase, inducible (Homo sapiens, UniProt P35228); experiment: Inhibitory activity evaluated for soluble cell extract of human Inducible nitric oxide synthase and partially purified by DEAE-sepharose chromatography
Nitric oxide synthase, inducible (Homo sapiens, UniProt P35228), sequence (P35228 whole entry): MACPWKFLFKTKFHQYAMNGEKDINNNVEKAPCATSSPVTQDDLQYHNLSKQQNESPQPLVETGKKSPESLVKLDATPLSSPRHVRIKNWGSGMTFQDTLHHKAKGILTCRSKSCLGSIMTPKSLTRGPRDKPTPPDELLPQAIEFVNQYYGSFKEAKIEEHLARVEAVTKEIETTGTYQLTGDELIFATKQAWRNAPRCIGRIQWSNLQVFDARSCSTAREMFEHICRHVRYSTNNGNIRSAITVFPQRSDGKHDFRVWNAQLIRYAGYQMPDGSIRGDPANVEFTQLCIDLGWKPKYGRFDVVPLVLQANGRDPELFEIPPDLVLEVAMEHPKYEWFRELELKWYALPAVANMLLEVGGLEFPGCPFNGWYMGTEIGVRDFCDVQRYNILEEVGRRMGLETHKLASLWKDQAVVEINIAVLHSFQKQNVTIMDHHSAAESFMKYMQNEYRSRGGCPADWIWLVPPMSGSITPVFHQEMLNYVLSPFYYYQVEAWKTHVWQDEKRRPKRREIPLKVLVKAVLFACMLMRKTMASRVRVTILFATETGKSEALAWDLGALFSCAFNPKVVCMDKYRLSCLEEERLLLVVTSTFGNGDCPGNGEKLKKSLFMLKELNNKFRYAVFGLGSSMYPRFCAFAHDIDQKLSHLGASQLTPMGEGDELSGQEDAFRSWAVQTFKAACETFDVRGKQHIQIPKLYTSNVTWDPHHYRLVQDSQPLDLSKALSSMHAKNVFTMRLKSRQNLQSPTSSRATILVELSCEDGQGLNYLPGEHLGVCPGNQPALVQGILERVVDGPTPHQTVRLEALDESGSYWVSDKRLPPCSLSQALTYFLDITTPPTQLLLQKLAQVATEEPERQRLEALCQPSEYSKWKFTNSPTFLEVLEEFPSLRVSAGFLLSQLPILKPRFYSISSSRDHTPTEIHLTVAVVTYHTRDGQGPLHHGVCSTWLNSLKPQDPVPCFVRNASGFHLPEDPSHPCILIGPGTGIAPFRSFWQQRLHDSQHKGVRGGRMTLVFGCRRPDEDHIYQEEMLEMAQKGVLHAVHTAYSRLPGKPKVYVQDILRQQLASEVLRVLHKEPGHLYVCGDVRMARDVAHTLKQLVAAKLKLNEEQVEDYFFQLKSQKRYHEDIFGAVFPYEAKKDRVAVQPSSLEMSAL
How it was run: (§1)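 Recombinant human iNOS, eNOS or nNOS expressed in Sf9 cells (baculovirus). L-[3H]arginine to [3H]citrulline conversion in Tris pH 7.6 with BSA, DTT, CaCl2, FAD, tetrahydrobiopterin, NADPH and 30 μM final L-arginine. Calmodulin at 40 nM final for eNOS and nNOS only. 15 min at 37 °C, stopped with EGTA/HEPES pH 5.5, Dowex separation, scintillation counting. At least duplicate.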

[3] = target: Nitric oxide synthase, inducible (Rattus norvegicus) (UniProt Q06518); experiment: The ability of compounds to inhibit Inducible nitric oxide synthase in LPS-treated male Lewis rats at 10 mg/kg dose; assay type: organism-based; parameters: dose 10 mg/kg
Nitric oxide synthase, inducible (Rattus norvegicus), sequence (Q06518 whole entry): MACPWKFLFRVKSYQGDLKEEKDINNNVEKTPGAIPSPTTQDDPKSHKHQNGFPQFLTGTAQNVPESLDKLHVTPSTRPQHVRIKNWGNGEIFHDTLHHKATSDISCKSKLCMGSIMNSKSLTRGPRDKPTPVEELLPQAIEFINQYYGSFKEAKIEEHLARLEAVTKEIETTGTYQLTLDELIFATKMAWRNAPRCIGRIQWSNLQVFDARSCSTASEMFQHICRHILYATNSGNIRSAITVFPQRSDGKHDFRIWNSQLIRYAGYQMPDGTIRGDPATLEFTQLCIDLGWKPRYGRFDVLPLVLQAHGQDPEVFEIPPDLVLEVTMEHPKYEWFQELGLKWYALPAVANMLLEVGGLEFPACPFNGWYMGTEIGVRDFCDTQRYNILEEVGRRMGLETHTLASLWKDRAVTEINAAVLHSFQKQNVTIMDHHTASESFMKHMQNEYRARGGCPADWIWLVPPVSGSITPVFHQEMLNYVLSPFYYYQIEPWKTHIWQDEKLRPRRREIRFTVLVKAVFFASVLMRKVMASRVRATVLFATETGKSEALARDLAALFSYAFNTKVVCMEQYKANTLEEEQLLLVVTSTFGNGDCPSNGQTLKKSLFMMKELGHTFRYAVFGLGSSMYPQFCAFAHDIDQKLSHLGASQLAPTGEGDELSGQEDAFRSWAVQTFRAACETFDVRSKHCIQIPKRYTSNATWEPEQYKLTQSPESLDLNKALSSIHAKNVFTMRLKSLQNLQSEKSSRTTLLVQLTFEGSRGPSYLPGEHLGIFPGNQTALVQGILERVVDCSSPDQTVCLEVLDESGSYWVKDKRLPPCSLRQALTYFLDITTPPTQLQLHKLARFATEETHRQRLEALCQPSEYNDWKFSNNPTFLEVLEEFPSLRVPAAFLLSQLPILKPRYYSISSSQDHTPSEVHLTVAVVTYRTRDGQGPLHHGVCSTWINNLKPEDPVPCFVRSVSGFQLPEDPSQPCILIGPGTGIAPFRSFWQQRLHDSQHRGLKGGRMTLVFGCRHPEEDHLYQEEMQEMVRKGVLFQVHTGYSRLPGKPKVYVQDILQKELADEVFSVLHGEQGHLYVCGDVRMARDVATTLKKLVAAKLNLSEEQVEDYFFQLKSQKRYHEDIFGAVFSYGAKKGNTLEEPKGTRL
How it was run: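 Rats dosed 10 mg/kg orally by gavage 1 h before LPS (10 mg/kg ip). Blood taken 5 h after LPS; plasma filtered through a 10 000 MW cutoff filter, and nitrite/nitrate measured fluorometrically. Percent inhibition calculated relative to rats given LPS alone.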

[4] = target: T2, Nitric oxide synthase 1 (Homo sapiens, UniProt P29475); experiment: Inhibitory activity evaluated from soluble cell extract of human nNeuronal nitric oxide synthase and partially purified by DEAE-sepharose chromatography; how it was run: as §1
T2 sequence (P29475 whole entry): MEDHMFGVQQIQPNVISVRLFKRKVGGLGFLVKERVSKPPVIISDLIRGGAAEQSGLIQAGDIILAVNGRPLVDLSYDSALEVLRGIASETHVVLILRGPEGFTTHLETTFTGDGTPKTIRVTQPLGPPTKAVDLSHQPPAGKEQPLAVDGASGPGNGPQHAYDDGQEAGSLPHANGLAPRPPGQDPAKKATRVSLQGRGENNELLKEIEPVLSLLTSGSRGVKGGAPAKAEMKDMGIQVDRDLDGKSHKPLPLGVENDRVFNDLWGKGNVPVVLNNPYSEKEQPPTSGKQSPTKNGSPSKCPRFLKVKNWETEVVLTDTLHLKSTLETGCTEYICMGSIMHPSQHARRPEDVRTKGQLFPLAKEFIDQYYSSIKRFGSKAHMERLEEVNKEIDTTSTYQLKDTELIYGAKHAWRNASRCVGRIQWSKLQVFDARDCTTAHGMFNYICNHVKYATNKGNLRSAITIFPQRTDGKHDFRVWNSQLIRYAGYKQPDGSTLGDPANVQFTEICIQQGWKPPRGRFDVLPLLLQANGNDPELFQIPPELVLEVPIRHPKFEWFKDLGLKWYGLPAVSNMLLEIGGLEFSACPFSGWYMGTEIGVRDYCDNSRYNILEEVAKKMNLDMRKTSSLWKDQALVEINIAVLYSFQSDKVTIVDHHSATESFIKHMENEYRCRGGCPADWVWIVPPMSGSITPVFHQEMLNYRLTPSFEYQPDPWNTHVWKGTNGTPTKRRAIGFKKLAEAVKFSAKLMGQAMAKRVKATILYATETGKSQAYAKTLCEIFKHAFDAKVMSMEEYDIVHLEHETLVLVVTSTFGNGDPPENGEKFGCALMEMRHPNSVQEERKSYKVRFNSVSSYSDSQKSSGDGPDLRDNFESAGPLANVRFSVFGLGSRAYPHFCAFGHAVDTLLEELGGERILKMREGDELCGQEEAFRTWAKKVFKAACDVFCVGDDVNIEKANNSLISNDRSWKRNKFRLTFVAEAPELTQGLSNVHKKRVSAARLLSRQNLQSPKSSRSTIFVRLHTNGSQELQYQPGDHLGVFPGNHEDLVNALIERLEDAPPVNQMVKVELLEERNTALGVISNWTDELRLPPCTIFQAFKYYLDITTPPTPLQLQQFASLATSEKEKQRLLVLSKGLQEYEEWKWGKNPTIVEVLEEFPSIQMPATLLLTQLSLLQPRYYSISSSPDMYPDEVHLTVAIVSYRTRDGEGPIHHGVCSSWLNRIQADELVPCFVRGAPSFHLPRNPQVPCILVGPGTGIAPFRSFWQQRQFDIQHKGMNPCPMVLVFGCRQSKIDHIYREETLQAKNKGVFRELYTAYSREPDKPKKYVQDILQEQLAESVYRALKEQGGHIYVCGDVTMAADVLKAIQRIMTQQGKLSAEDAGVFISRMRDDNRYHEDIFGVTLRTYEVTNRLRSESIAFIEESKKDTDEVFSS

[5] = target: T3, Nitric oxide synthase 3 (Homo sapiens, UniProt P29474); experiment: Inhibitory activity evaluated from soluble cell extract of human endothelia constitutive enzyme (Endothelial nitric oxide synthase) and partially purified by DEAE-sepharose chromatography; how it was run: as §1
T3 sequence (P29474 whole entry): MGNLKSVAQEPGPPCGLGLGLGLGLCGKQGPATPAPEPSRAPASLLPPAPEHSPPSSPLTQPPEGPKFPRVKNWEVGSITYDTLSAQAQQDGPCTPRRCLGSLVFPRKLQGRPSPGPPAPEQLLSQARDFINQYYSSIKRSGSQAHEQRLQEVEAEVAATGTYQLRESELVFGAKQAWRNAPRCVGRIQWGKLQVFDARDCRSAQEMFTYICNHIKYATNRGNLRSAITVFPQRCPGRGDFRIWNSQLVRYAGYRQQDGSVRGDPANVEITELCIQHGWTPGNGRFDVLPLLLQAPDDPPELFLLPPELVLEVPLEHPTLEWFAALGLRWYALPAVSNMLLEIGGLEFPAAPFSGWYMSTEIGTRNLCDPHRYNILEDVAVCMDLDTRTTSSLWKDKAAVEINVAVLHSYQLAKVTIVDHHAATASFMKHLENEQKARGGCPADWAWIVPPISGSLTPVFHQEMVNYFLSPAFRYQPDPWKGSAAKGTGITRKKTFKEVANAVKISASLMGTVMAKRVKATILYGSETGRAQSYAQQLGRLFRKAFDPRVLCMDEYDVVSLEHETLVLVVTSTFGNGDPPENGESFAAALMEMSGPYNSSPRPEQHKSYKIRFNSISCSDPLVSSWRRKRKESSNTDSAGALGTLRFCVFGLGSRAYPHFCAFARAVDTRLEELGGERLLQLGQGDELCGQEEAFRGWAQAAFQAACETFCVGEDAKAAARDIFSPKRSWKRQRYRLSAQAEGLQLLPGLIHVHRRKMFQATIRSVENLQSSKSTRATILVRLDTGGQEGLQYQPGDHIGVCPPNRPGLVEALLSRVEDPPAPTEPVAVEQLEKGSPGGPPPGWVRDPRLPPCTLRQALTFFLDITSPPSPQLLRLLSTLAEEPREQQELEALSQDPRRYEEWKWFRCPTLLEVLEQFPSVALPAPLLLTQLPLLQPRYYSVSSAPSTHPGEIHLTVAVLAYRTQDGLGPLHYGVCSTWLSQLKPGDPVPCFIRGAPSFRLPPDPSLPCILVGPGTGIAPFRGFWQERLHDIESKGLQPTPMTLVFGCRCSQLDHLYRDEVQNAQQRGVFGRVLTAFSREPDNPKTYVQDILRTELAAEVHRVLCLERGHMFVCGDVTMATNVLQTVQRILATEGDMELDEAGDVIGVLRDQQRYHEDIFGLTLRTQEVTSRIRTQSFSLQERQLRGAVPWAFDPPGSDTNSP

[6] = target: T2, Nitric oxide synthase 1; experiment: Inhibitory activity evaluated from soluble cell extract of Neuronal nitric oxide synthase and partially purified by DEAE-sepharose chromatography
[7] = target: T2, Nitric oxide synthase 1; experiment: Inhibitory activity evaluated from soluble cell extract of human Neuronal nitric oxide synthase and partially purified by DEAE-sepharose chromatography; how it was run: as §1

SMILES | IC50 [1] [µM] | IC50 [2] [µM] | inhibition [3] [%] | IC50 [4] [nM] | IC50 [5] [µM] | IC50 [6] [µM] | IC50 [7] [µM]
CCCCC1CCCCC(N)=N1 (configuration not stated) | 1.6 | 0.5 | 60 | 850 | 103 | – | –
CC1CCN=C(N)CC1 (configuration not stated) | 24 | 5.8 | – | – | 39 | 11 | –
CCC(CC)CC1CCCCC(N)=N1 (configuration not stated) | 3.3 | 2.1 | – | – | 660 | – | 5.4
NC1=NC(c2ccccc2)CCCC1 (configuration not stated) | 31 | 14 | – | – | 215 | – | 6.6
C=CCC1CCCCN=C1N (configuration not stated) | 19 | 5.8 | – | – | 380 | 16 | –
CCC1CCCCN=C1N (configuration not stated) | – | – | – | – | 38 | 2.4 | –
C[C@@H]1CCCC(N)=NC1 | – | – | – | 3800 | 39 | – | –

Compounds with a lower IC50 [5], results first:

IC50 [1] [µM] | IC50 [2] [µM] | inhibition [3] [%] | IC50 [4] [nM] | IC50 [5] [µM] | IC50 [6] [µM] | IC50 [7] [µM] | SMILES
– | – | 80 | – | 21 | – | – | C=CCC1CCCCC(N)=N1 (configuration not stated)
54 | 2.1 | – | – | 15 | – | – | NC1=NCCCCC1
– | – | 85 | – | 9.5 | – | – | CCCC1CCCCC(N)=N1 (configuration not stated)
